{"source": "ChEMBL document CHEMBL1629704", "about": "“Inhibition of dengue virus by an ester prodrug of an adenosine analog” (Antimicrob Agents Chemother, 2010)", "key": {"[1]": {"tested_on": "A549", "assay": "Cytotoxicity against human A549 cells up to 12.5 uM after 48 hrs by MTT assay", "type": "functional, cell-based"}, "[2]": {"tested_on": "A549", "assay": "Cytotoxicity against human A549 cells at >= 25 uM after 48 hrs by MTT assay", "type": "cell-based", "settings": "a549, 48 h"}, "[3]": {"tested_on": "dengue virus type 2", "assay": "Antiviral activity against Dengue virus 2 NGC infected in human A549 cells by CFI assay", "type": "functional, organism-based", "summary_of_the_method": "(§1)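 CFI assay: A549 cells seeded 2 × 10^4/well, infected next day (MOI 0.3 for DENV-2) with compound-virus mixture for 1 h, then refed with compound-containing medium. On day 2 cells were methanol-fixed at 4°C and intracellular E protein detected by ELISA (4G2 primary, HRP anti-mouse secondary). EC50 is the average of two independent experiments.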"}, "[4]": {"tested_on": "dengue virus type 1", "assay": "Antiviral activity against Dengue virus 1 MY10245 infected in human A549 cells by CFI assay", "type": "functional, organism-based", "summary_of_the_method": "as §1"}, "[5]": {"tested_on": "dengue virus type 2", "assay": "Antiviral activity against Dengue virus 2 MY10340 infected in human A549 cells by CFI assay", "type": "functional, organism-based", "summary_of_the_method": "as §1"}, "[6]": {"tested_on": "dengue virus type 3", "assay": "Antiviral activity against Dengue virus 3 MY22366 infected in human A549 cells by CFI assay", "type": "functional, organism-based", "summary_of_the_method": "as §1"}, "[7]": {"tested_on": "dengue virus type 4", "assay": "Antiviral activity against Dengue virus 4 MY22713 infected in human A549 cells by CFI assay", "type": "functional, organism-based", "summary_of_the_method": "as §1"}, "[8]": {"tested_on": "dengue virus type 2", "assay": "Antiviral activity against Dengue virus 2 NGC infected in human PBMC cells by plaque assay", "type": "functional, organism-based"}, "[9]": {"assay": "Cmax in CD-1 mouse at 25 mg/kg, po by LC-MS-MS analysis", "type": "ADME, organism-based", "parameters": "dose 25 mg/kg, route oral", "settings": "in vivo", "summary_of_the_method": "(§2)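 Female CD-1 mice dosed orally at 25 mg/kg, formulated at 2.5 mg/ml in 0.1 N HCl (1.5 equimolar), pH 3.5 with NaOH, topped off with 100 mM citrate pH 3.5. Blood taken from three animals per time point, 0.08–24 h. Plasma acetonitrile-methanol-acetic acid extract analysed by LC-MS-MS (LLOQ 9.2 ng/ml). Mean profile fitted noncompartmentally; F from dose-corrected p.o./i.v. AUC.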"}, "[10]": {"assay": "Tmax in CD-1 mouse at 25 mg/kg, po by LC-MS-MS analysis", "type": "ADME, organism-based", "parameters": "dose 25 mg/kg, route oral", "settings": "in vivo", "summary_of_the_method": "as §2"}, "[11]": {"tested_on": "Mus musculus", "assay": "AUC (0 to infinity) in CD-1 mouse at 25 mg/kg, po by LC-MS-MS analysis", "type": "ADME, organism-based, Plasma", "parameters": "time infinity, dose 25 mg/kg, route oral", "settings": "in vivo", "summary_of_the_method": "as §2"}, "[12]": {"assay": "Oral bioavailability in CD-1 mouse at 25 mg/kg by LC-MS-MS analysis", "type": "ADME, organism-based", "settings": "in vivo", "summary_of_the_method": "as §2"}, "[13]": {"assay": "Volume of distribution in CD-1 mouse at 5 mg/kg, iv by LC-MS-MS analysis", "type": "ADME, organism-based", "parameters": "dose 5 mg/kg, route intravenous", "settings": "in vivo", "summary_of_the_method": "(§3)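 Female CD-1 mice, single i.v. injection of 5 mg/kg (1 mg/ml) in pH 3.5 HCl/citrate formulation. Blood from three animals at 0.02–24 h; heparinized plasma extracted and quantified by LC-MS-MS (LLOQ 9.2 ng/ml). Noncompartmental analysis of the mean concentration-time profile.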"}, "[14]": {"assay": "Clearance in CD-1 mouse at 5 mg/kg, iv by LC-MS-MS analysis", "type": "ADME, organism-based", "parameters": "dose 5 mg/kg, route intravenous", "settings": "in vivo", "summary_of_the_method": "as §3"}, "[15]": {"assay": "Half life in CD-1 mouse at 5 mg/kg, iv by LC-MS-MS analysis", "type": "ADME, organism-based", "parameters": "dose 5 mg/kg, route intravenous", "settings": "in vivo", "summary_of_the_method": "as §3"}, "[16]": {"assay": "Cmax in Wistar rat at 24.8 mg/kg, po by LC-MS-MS analysis", "type": "ADME, organism-based", "parameters": "dose 24.8 mg/kg, route oral", "settings": "in vivo", "summary_of_the_method": "(§4)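 Female Wistar rats, fasted overnight until 4 h post-dose, given 24.8 mg/kg orally in pH 3.5 HCl/citrate solution. Serial blood sampling from groups of three, 0.17–48 h. Plasma quantified by LC-MS-MS (LLOQ 9.2 ng/ml). Noncompartmental fit of mean profile; bioavailability from dose-corrected AUC ratio versus i.v.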"}, "[17]": {"assay": "Tmax in Wistar rat at 24.8 mg/kg, po by LC-MS-MS analysis", "type": "ADME, organism-based", "parameters": "dose 24.8 mg/kg, route oral", "settings": "in vivo", "summary_of_the_method": "as §4"}, "[18]": {"tested_on": "Rattus norvegicus", "assay": "AUC (0 to infinity) in Wistar rat at 24.8 mg/kg, po by LC-MS-MS analysis", "type": "ADME, organism-based, Plasma", "parameters": "time infinity, dose 24.8 mg/kg, route oral", "settings": "in vivo", "summary_of_the_method": "as §4"}, "[19]": {"assay": "Oral bioavailability in Wistar rat at 24.8 mg/kg by LC-MS-MS analysis", "type": "ADME, organism-based", "settings": "in vivo", "summary_of_the_method": "as §4"}, "[20]": {"assay": "Volume of distribution at steady state Wistar rat at 5.9 mg/kg, iv by LC-MS-MS analysis", "type": "ADME, organism-based", "parameters": "dose 5.9 mg/kg, route intravenous", "settings": "in vivo, read-out: Vdss", "summary_of_the_method": "(§5)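 Female Wistar rats given 5.9 mg/kg i.v. in pH 3.5 HCl/citrate formulation. Serial blood from groups of three rats, 0.17–48 h. Heparinized plasma extracted with acetonitrile-methanol-acetic acid, LC-MS-MS quantification (LLOQ 9.2 ng/ml); noncompartmental analysis of mean profile.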"}, "[21]": {"assay": "Clearance in Wistar rat at 5.9 mg/kg, iv by LC-MS-MS analysis", "type": "ADME, organism-based", "parameters": "dose 5.9 mg/kg, route intravenous", "settings": "in vivo", "summary_of_the_method": "as §5"}, "[22]": {"assay": "Half life in Wistar rat at 5.9 mg/kg, iv by LC-MS-MS analysis", "type": "ADME, organism-based", "parameters": "dose 5.9 mg/kg, route intravenous", "settings": "in vivo", "summary_of_the_method": "as §5"}, "[23]": {"tested_on": "dengue virus type 2", "assay": "Antiviral activity against Dengue virus 2 NGC infected in human A549 cells after 2 days by CFI assay in presence of 40 mg/ml human serum albumin", "type": "functional, organism-based", "settings": "A549, 48 h", "summary_of_the_method": "(§6)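 Modified CFI: A549 cells infected with DENV-2 New Guinea C (MOI 0.3) for 1 h without compound. Inoculum then replaced with medium containing compound dilutions plus the stated HSA and/or AGP. On day 2, cells methanol-fixed and intracellular E protein detected by ELISA (4G2 primary, HRP anti-mouse secondary); EC50 derived.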"}, "[24]": {"tested_on": "dengue virus type 2", "assay": "Antiviral activity against Dengue virus 2 NGC infected in human A549 cells after 2 days by CFI assay in presence of 2 mg/ml alpha-1-acid glycoprotein", "type": "functional, organism-based", "settings": "A549, 48 h", "summary_of_the_method": "as §6"}, "[25]": {"tested_on": "dengue virus type 2", "assay": "Antiviral activity against Dengue virus 2 NGC infected in human A549 cells after 2 days by CFI assay in presence of 40 mg/ml human serum albumin and 2 mg/ml alpha-1-acid glycoprotein", "type": "functional, organism-based", "settings": "A549, 48 h", "summary_of_the_method": "as §6"}, "[26]": {"tested_on": "A549", "assay": "Cytotoxicity against human A549 cells up to 25 uM after 48 hrs by MTT assay", "type": "functional, cell-based"}}, "data": [{"smiles": "C#C[C@@]1(O)[C@H](O)[C@@H](CO)O[C@H]1n1cc(C(N)=O)c2c(N)ncnc21", "values": [{"measurement": "Activity", "setting": "[1]", "result": "Not toxic"}, {"measurement": "Activity", "setting": "[2]", "result": "Non-toxic"}, {"measurement": "EC50", "setting": "[3]", "result": 2.61, "unit": "µM"}, {"measurement": "EC50", "setting": "[4]", "result": 2.27, "unit": "µM"}, {"measurement": "EC50", "setting": "[5]", "result": 1.62, "unit": "µM"}, {"measurement": "EC50", "setting": "[6]", "result": 1.94, "unit": "µM"}, {"measurement": "EC50", "setting": "[7]", "result": 6.99, "unit": "µM"}, {"measurement": "EC50", "setting": "[8]", "result": 5, "unit": "µM"}, {"measurement": "Cmax", "setting": "[9]", "result": 0.27, "unit": "µM"}, {"measurement": "Tmax", "setting": "[10]", "result": 1, "unit": "h"}, {"measurement": "AUC", "setting": "[11]", "result": 420, "unit": "nM·h"}, {"measurement": "bioavailability", "setting": "[12]", "result": 1, "unit": "%"}, {"measurement": "Vd", "setting": "[13]", "result": 0.26, "unit": "L/kg"}, {"measurement": "clearance", "setting": "[14]", "result": 1.31, "unit": "L/h/kg"}, {"measurement": "half-life", "setting": "[15]", "result": 1.31, "unit": "h"}, {"measurement": "Cmax", "setting": "[16]", "result": 0.27, "unit": "µM"}, {"measurement": "Tmax", "setting": "[17]", "result": 0.17, "unit": "h"}, {"measurement": "AUC", "setting": "[18]", "result": 3150, "unit": "nM·h"}, {"measurement": "bioavailability", "setting": "[19]", "result": 2, "unit": "%"}, {"measurement": "Vd", "setting": "[20]", "result": 2.71, "unit": "L/kg"}, {"measurement": "clearance", "setting": "[21]", "result": 0.539, "unit": "L/h/kg"}, {"measurement": "half-life", "setting": "[22]", "result": 8.33, "unit": "h"}, {"measurement": "EC50", "setting": "[23]", "result": 4.76, "unit": "µM"}, {"measurement": "EC50", "setting": "[24]", "result": 2.52, "unit": "µM"}, {"measurement": "EC50", "setting": "[25]", "result": 4.64, "unit": "µM"}, {"measurement": "Activity", "setting": "[26]", "result": "Not toxic"}]}]}
